Experiment: Toxicity liver stage against HepG2, at 10uM
Assay type: cell-based
Parameters: test concentration 10 uM, cell line HepG2-A16-CD81EGFP
Conditions: human, HepG2-A16-CD81EGFP cells; read-out: INHIBITION
Procedure, shortened: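 Uninfected HepG2-A16-CD81EGFP cells, 3 × 10^3 per well, 1536-well, plated on prespotted compound at 10 μM final, parasite-free screening media added to match infected plates; puromycin 10 μM positive, DMSO 0.5% negative; run in parallel with 48 h PbLuc assay at 37 °C, 5% CO2; viability by CellTiter-Glo luminescence, normalized to controls.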

## FC(F)(F)c1[nH]nc2c1CN(Cc1ccccc1)CC2
  cytotoxicity at 10 µM: 11.8%

## c1ccc(C2CCN(c3cncc(-n4cccn4)n3)CC2)cc1
  cytotoxicity at 10 µM: -15.3%

## O=C(NC1CCCC1)O[C@H]1COCCN(c2nc3ccccc3s2)C1
  cytotoxicity at 10 µM: -0.655%

## CC(C)N1CCN(C)CC1c1nnc2ccc(C(=O)N3CCCC3)cn12 (stereo unspecified)
  cytotoxicity at 10 µM: -145%

## COc1ccc(-c2c(C)nn3c(=N)c(C#N)n[nH]c23)cc1OC
  cytotoxicity at 10 µM: 8.29%

## Cc1cccc(NC2CCc3c2[nH]c(=O)n(C2CCCCC2)c3=O)c1C (stereo unspecified)
  cytotoxicity at 10 µM: 5.05%

## Cc1cnc(NC(=O)c2csc(NCC(C)C)n2)s1
  cytotoxicity at 10 µM: 34.4%

## Cc1[nH]/c(=N\C(=O)c2csc(NC3CCCC3)n2)sc1C
  cytotoxicity at 10 µM: 38.8%

## Oc1cc(C2CCCCN2Cc2cccs2)nc(-c2ccccn2)n1 (stereo unspecified)
  cytotoxicity at 10 µM: 39.1%

## Cc1nn(C)cc1C1=NS(=O)(=O)N(C)C(C(=O)Nc2ccc(Br)cc2)=C1
  cytotoxicity at 10 µM: 3.46%

## COc1cccc(OC)c1CNC(Cc1ccsc1)c1ccc(C)cn1 (stereo unspecified)
  cytotoxicity at 10 µM: 2.75%

## CN1CCc2nc(C3CCN(C(=O)CCC4CCCC4)CC3)ncc2C1
  cytotoxicity at 10 µM: -3.06%

## Cc1cc(-c2cnc(NCc3cccnc3)nc2C(C)(C)C)on1
  cytotoxicity at 10 µM: 49.6%

## CC(C)(C)OC(=O)N1CCCN(Cc2ccon2)c2ccccc21
  cytotoxicity at 10 µM: 11.1%

## CN1CCN(c2ccc(NCc3ccc(OC(F)(F)F)cc3)cn2)CC1
  cytotoxicity at 10 µM: 14.9%

## CCCn1c(=O)n(CCC(=O)N(C)Cc2ccc(C)o2)c2ccccc21
  cytotoxicity at 10 µM: -3.26%

## CCc1nc(CN(C)C(=O)c2ccc(OCCCOC)nc2)cs1
  cytotoxicity at 10 µM: -19.5%

## NC(=O)N1CCCN(C2CCc3ccc(F)cc32)CC1 (stereo unspecified)
  cytotoxicity at 10 µM: 3.93%

## Cc1cc(CN(C)Cc2csc(-c3ccc(C(C)C)cc3)n2)no1
  cytotoxicity at 10 µM: 41.1%

## CC(CNC(=O)c1ccc(C#N)cc1)N1CCc2ccccc21 (stereo unspecified)
  cytotoxicity at 10 µM: 2.84%

## CN(Cc1ccccc1OC(F)(F)F)C(=O)C1CC1
  cytotoxicity at 10 µM: 10.8%

## CN(C)c1cc(C(=O)NCc2cccnc2-n2cncn2)ccn1
  cytotoxicity at 10 µM: 8.15%

## CN(C)c1ncccc1NC(=O)C1CN(Cc2ccccc2)CCO1 (stereo unspecified)
  cytotoxicity at 10 µM: 0.499%

## CC(C)c1cc(C(=O)N2CCN(Cc3ccc(C#N)cc3)CC2)n[nH]1
  cytotoxicity at 10 µM: 26.3%

## CC(C)c1noc(CN(Cc2ccc(F)cc2)C2CC2)n1
  cytotoxicity at 10 µM: 6.83%

## Cc1n[nH]c(C)c1C1COCCN1C(=O)Cc1ccccc1F (stereo unspecified)
  cytotoxicity at 10 µM: -2.46%

## Cc1ccc(C)c(OC2CCN(C(=O)CNc3ccccc3Cl)CC2)c1
  cytotoxicity at 10 µM: 40.2%

## Cc1nc2ccccc2nc1NCc1cccc(OCC2CCCO2)c1 (stereo unspecified)
  cytotoxicity at 10 µM: 44.3%

## CC(C)n1nc2c(cc1=O)CN(c1ncnc3ccsc13)CC2
  cytotoxicity at 10 µM: 60.6%

## O=S(=O)(c1cccnc1)N1CCN(CC(O)c2ccccc2)CC1 (stereo unspecified)
  cytotoxicity at 10 µM: 0.871%

## CS(=O)(=O)Cc1noc(CN2CCc3c(Cl)cccc3C2)n1
  cytotoxicity at 10 µM: -4.07%

## CS(=O)(=O)c1cccc(OCC(=O)N2CCCC2c2ccccc2Cl)c1 (stereo unspecified)
  cytotoxicity at 10 µM: 4.36%

## COCC(=O)Nc1nccn1Cc1ccc(Br)cc1
  cytotoxicity at 10 µM: -55.1%

## Cc1nc(CN2CCCC(Nc3ncnc4c3CCC4)C2)no1 (stereo unspecified)
  cytotoxicity at 10 µM: 34.3%

## CN(Cc1ccc(Cl)s1)C(=O)CN(C)C1CCc2ccccc21 (stereo unspecified)
  cytotoxicity at 10 µM: 18.1%

## CC(=O)c1c(F)cccc1N1CCC(Cc2cccnc2)CC1
  cytotoxicity at 10 µM: 43.6%

## Cc1cnn(CC2CN(c3ncnc4ccsc34)CCO2)c1 (stereo unspecified)
  cytotoxicity at 10 µM: 53.2%

## COCC(=O)N1C[C@H]2CCC[C@@]2(COC)C1
  cytotoxicity at 10 µM: 5.93%

## CC(=O)N1CCOC2(CCN(C(=O)C3CC3)CC2)C1
  cytotoxicity at 10 µM: -106%

## CN1CCN(Cc2cn3c(n2)CN(Cc2ccncc2)CC3)CC1
  cytotoxicity at 10 µM: -94.8%

## Cc1[nH]c2ccccc2c1-c1ccnc(N[C@@H](C)CO)n1
  cytotoxicity at 10 µM: -6.52%

## c1cc(-c2cn3nccc3nc2C2CCCCC2)nc(N2CCCC2)n1
  cytotoxicity at 10 µM: 10.7%

## CSc1nccc(N2CCC3(CCCN(Cc4ccc(F)cc4)C3)C2)n1 (stereo unspecified)
  cytotoxicity at 10 µM: 9.5%

## c1ccc(C2CCN(c3ncnc4c3CCNC4)CC2)cc1
  cytotoxicity at 10 µM: 5.03%

## COc1cccc(CN2CCC(CO)(Cc3ccc(Cl)cc3)CC2)c1O
  cytotoxicity at 10 µM: -133%

## CCOc1ccc(CN(CCOC)c2nc(C)nc3oc(C)nc23)cc1
  cytotoxicity at 10 µM: -30.2%

## CCn1ncc(CNC(=O)c2cn(CCC3CCCCN3)nn2)c1C (stereo unspecified)
  cytotoxicity at 10 µM: 2.72%

## Cc1cc(Cl)ccc1C(=O)C1CCCN(Cc2cnc(N(C)C)s2)C1 (stereo unspecified)
  cytotoxicity at 10 µM: -13.1%

## Cc1nn(C)c2nc(N(CCOc3ccccc3)CC3CCCO3)sc12 (stereo unspecified)
  cytotoxicity at 10 µM: 46.8%

## COc1cc(Oc2cnc3ccccc3n2)ccc1CN1CCCC1
  cytotoxicity at 10 µM: 5.27%

## Cc1ncsc1-c1ccn(CC(=O)Nc2cnn(C)n2)n1
  cytotoxicity at 10 µM: 93.8%

## Cc1nn(-c2ccccc2)c(C)c1-c1ccnc(N2CCCNCC2)n1
  cytotoxicity at 10 µM: -9.5%

## Cc1cc(C(F)(F)F)nn1CCNC(=O)C(C)n1ccnc1C(C)C (stereo unspecified)
  cytotoxicity at 10 µM: -5.24%

## CCc1ccc(C2CC(=O)Nc3cc(NS(C)(=O)=O)ccc32)o1 (stereo unspecified)
  cytotoxicity at 10 µM: 86%

## CCS(=O)(=O)CCNC1CCN(c2nc3ccc(Cl)cc3s2)CC1
  cytotoxicity at 10 µM: 32%

## Cc1cc(N2CCCC(c3[nH]ncc3Cc3ccccc3)C2)nc(N)n1 (stereo unspecified)
  cytotoxicity at 10 µM: 57.1%

## CC(C)c1cc(C2CCN(C(=O)Cn3cnc4ccccc43)CC2)[nH]n1
  cytotoxicity at 10 µM: 51.8%

## Cc1ccc(OC2CCN(CCn3cncn3)CC2)cc1
  cytotoxicity at 10 µM: -1.67%

## O=C(C1CCOCC1)N1CCC(OCc2cccnc2)CC1
  cytotoxicity at 10 µM: 2.12%

## COc1ccccc1OCc1cc(C(=O)NC[C@@H]2CCCN2)n[nH]1
  cytotoxicity at 10 µM: -3.81%

## CNc1nc(C)c(C(=O)N2C[C@@H](C(=O)O)[C@H](C3CC3)C2)s1
  cytotoxicity at 10 µM: 4.29%

## CC(c1cccc(-c2nccn2CCc2cn[nH]c2)c1)N(C)C (stereo unspecified)
  cytotoxicity at 10 µM: -4.83%

## COc1ccc2cc(C3CN(C(=O)N(C)C)CCO3)ccc2c1 (stereo unspecified)
  cytotoxicity at 10 µM: 4.26%

## Nc1nccc(N2CCCC(CO)(CCOc3ccccc3)C2)n1 (stereo unspecified)
  cytotoxicity at 10 µM: 46.7%

## CCc1c(C)nc2cc(C3CCN(Cc4ccccc4F)C3)nn2c1O (stereo unspecified)
  cytotoxicity at 10 µM: 1.7%

## Cc1nn(C)c(Cl)c1C1CCCN1C(=O)c1ccc(C(N)=O)cn1 (stereo unspecified)
  cytotoxicity at 10 µM: -32%

## CCOC(=O)c1ccc(S(=O)(=O)NCc2cccnc2N(C)C)cc1
  cytotoxicity at 10 µM: 32.1%

## O=C(NCCCNc1ccc(C(F)(F)F)cn1)c1ccc(F)cc1Br
  cytotoxicity at 10 µM: 13.1%

## N#Cc1ccc(CN2CCN(C(=O)c3cc(C4CC4)[nH]n3)CC2)cc1
  cytotoxicity at 10 µM: 18.9%

## CCCS(=O)(=O)N1CCC2(CC1)CCn1c(-c3cnn(C)c3)cnc12
  cytotoxicity at 10 µM: -142%

## CC(=O)N1CC[C@H]2[C@H](C[C@@H](Cn3cncn3)N2c2nccs2)C1
  cytotoxicity at 10 µM: -140%

## COc1cc(N2CC[C@@H](O)[C@@H]2Cc2cccnc2)ncn1
  cytotoxicity at 10 µM: -77.9%

## COc1cccc(-c2noc(C3CCN(Cc4ccccc4F)C3)n2)c1 (stereo unspecified)
  cytotoxicity at 10 µM: -2.06%

## COc1cc(N2CCCC3(CCN(c4cccnc4)C3=O)C2)ncn1 (stereo unspecified)
  cytotoxicity at 10 µM: -103%

## CN(C)CC(=O)N1CCC2(CC1)CN(c1ncccn1)CCO2
  cytotoxicity at 10 µM: -68.7%

## CNC(=O)c1cc2c(nc1NCC(C)C)CCN(CC1CC1)CC2
  cytotoxicity at 10 µM: -158%

## COc1cc(N2CCC3(CCCN(Cc4ccccn4)C3)C2)ncn1 (stereo unspecified)
  cytotoxicity at 10 µM: -88.6%

## NC(=O)N1CCC2(CCN(C(=O)c3cccnc3)CC2)C1
  cytotoxicity at 10 µM: -83%

## Cc1nccc(NCc2cncc3c2CCN(CC2CC2)C3)n1
  cytotoxicity at 10 µM: -92.4%

## Cc1ccc(CN2CCCC3(CCN(Cc4ccoc4)CC3)C2)cc1
  cytotoxicity at 10 µM: -91%

## CCN1CCn2c(-c3cccc(F)c3)cnc2C12CCN(C(C)=O)CC2
  cytotoxicity at 10 µM: -1.09%
